Assay results as given in ChEMBL document CHEMBL5236609, “Optimization of 1,2,4-Triazole-3-thiones toward Broad-Spectrum Metallo-β-lactamase Inhibitors Showing Potent Synergistic Activity on VIM- and NDM-1-Producing Clinical Isolates” (J Med Chem, 2022).

Experiments:
[1] = Inhibition of bacterial VIM-1 (unknown origin) expressed in Escherichia coli EXPRESS BL21(DE3) assessed as inhibition constant by measuring rate of substrate hydrolysis by UV-visible spectrophotometry; design: species or system Bacteria
In short: (§1)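 Reporter-substrate assay with purified MBL (1–70 nM final) in 50 mM HEPES pH 7.5 at 30 °C. […] Inhibitor 0.5–1000 μM final. Ki derived from the v0/vi vs [I] slope assuming competitive inhibition, or from a Dixon plot. Ki given when inhibition >70%, otherwise % inhibition at 100 μM. Triplicate.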

[2] = Solubility in PBS pH 7.4 after 24 hrs by LC-MS/MS analysis; format: physicochemical
In short: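 Solubility in 10 mM PBS, pH 7.4.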

[3] = Metabolic stability in CD-1 mouse microsomes assessed as half life at 37 degC by LC-MS/MS analysis; format: ADME, Microsome
In short: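 Mouse liver microsomes, mixed gender, at 37 °C for 40 min; propranolol control. Reports t1/2, intrinsic clearance and % intact compound remaining at 40 min.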

[4] = target: T1, Insulin-degrading enzyme (Homo sapiens, UniProt P14735); test: Inhibition of recombinant human IDE using ATTO 655-Cys-Lys-Leu-Val-Phe-Phe-Ala-Glu-Asp-Trp as substrate measured after 45 mins by fluorescence assay
T1 sequence (P14735 whole entry): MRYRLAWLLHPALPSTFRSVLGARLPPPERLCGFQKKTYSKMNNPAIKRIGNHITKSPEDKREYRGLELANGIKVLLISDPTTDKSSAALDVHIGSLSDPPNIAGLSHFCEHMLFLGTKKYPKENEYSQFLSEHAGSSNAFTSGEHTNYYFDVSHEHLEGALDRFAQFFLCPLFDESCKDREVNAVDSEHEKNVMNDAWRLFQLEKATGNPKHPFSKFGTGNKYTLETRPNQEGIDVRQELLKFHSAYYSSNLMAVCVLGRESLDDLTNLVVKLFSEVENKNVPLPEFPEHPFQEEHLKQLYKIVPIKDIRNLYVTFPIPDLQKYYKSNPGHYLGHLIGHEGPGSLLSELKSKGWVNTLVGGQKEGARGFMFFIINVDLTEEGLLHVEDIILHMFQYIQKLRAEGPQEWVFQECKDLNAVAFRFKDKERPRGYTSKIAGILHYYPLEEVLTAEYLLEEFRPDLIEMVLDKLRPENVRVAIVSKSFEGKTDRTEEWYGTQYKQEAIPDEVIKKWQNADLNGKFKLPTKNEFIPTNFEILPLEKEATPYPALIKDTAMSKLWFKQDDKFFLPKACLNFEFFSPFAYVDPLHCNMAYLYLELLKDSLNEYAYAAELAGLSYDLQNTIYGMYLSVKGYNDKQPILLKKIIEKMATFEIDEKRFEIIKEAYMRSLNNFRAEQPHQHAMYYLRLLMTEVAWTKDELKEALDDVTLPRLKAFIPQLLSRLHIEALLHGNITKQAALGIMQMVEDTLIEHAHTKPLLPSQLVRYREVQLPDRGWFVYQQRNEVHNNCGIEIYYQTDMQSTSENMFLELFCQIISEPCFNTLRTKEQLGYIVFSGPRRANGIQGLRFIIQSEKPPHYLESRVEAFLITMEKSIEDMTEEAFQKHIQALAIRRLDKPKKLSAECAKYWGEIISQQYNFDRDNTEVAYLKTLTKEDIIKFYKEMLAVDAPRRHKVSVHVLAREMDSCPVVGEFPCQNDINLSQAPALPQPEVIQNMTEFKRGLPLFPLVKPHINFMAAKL

[5] = target: T2, Endoplasmic reticulum aminopeptidase 1 (Mus musculus) (UniProt Q9EQH2); test: Inhibition of recombinant mouse ERAAP using fluorogenic substrate H-Leu-AMC at 100 uM relative to control
T2 sequence (whole entry): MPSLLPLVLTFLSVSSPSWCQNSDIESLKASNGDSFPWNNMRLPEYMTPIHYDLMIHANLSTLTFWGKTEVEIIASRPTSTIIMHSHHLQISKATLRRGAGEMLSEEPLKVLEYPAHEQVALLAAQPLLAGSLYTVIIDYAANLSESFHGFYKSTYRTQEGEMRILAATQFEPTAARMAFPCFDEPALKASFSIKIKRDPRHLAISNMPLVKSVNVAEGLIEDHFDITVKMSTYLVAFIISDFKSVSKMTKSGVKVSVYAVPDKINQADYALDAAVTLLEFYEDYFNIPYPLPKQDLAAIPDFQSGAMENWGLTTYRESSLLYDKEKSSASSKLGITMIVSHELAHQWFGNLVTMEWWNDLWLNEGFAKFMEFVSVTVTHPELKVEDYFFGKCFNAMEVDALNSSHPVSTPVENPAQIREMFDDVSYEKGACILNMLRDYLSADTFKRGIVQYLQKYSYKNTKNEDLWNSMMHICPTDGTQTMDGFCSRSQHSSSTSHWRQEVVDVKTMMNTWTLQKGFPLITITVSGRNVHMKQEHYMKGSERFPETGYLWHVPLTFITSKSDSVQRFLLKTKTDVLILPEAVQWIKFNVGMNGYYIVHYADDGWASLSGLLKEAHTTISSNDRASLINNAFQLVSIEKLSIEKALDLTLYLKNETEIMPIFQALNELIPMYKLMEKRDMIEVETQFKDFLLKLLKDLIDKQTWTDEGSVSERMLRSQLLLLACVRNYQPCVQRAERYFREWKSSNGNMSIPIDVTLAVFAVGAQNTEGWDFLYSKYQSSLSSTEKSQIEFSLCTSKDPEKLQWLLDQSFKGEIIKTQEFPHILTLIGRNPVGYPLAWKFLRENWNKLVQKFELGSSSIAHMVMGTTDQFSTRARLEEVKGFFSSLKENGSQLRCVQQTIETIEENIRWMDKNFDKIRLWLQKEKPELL
In short: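 Mouse ERAAP, H-Leu-AMC substrate; undisclosed in-house control inhibitor. Percent inhibition at 100 μM, one experiment in duplicate.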

[6] = test system: Escherichia coli; test: Antimicrobial activity against blaNDM-1-producing multidrug-resistant Escherichia coli SI-004 clinical isolate assessed as meropenem MIC at 32 ug/ml by broth microdilution method (reference value: 64 ug/ml)
[7] = Cytotoxicity against human HeLa cells assessed as LDH release incubated for 24 hrs by membrane integrity assay; format: toxicity, cell-based
In short: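 HeLa cells (20,000/well) exposed to compound up to 250 μM for 24 h at 37 °C, 5% CO2 in DMEM with 10% FBS, 4.5 mg/mL glucose and 2 mM L-glutamine. LDH release expressed as % of Triton X-100 maximum lysis; IC50 is the concentration giving 50% cytotoxicity.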

[8] = Inhibition of bacterial IMP-1 (unknown origin) expressed in Escherichia coli EXPRESS BL21(DE3) assessed as inhibition constant by measuring rate of substrate hydrolysis by UV-visible spectrophotometry; design: species or system Bacteria; in short: as §1

## O=C(O)[C@H](CCCn1c(-c2ccccc2)n[nH]c1=S)N(Cc1ccccn1)Cc1ccccn1
[1]
  Ki: 1700 nM
[2]
  solubility at 24 h: ≥ 200 µM
[3]
  half-life: > 40 min
[4]
  IC50: 41 µM
[5]
  inhibition: 13%
[6]
  MIC: 0.06 µg/mL

## O=C(O)[C@H](CCCn1c(-c2ccccc2)n[nH]c1=S)N(Cc1c[nH]cn1)Cc1c[nH]cn1
[1]
  Ki: 150 nM
[7]
  CC50 at 24 h: > 250 µM
[2]
  solubility at 24 h: ≥ 200 µM
[3]
  half-life: > 40 min
[4]
  IC50: 20 µM
[5]
  inhibition: 51%
[6]
  MIC: 0.06 µg/mL

## O=C(O)[C@H](CCn1c(-c2ccccc2)n[nH]c1=S)N(Cc1c[nH]cn1)Cc1c[nH]cn1
[1]
  Ki: 390 nM
[8]
  Ki: 6.2 µM
[7]
  CC50 at 24 h: > 250 µM
[2]
  solubility at 24 h: ≥ 200 µM
[3]
  half-life: > 40 min
[4]
  IC50: 17 µM
[5]
  inhibition: 51%
[6]
  MIC: 0.06 µg/mL

## Cc1[nH]cnc1CN(Cc1c[nH]cn1)[C@@H](CCCn1c(-c2ccccc2)n[nH]c1=S)C(=O)O
[1]
  Ki: 380 nM
[8]
  Ki: 4.5 µM
[7]
  CC50 at 24 h: 105 µM
[2]
  solubility at 24 h: ≥ 200 µM
[3]
  half-life: > 40 min
[4]
  IC50: 35 µM
[5]
  inhibition: 42%
[6]
  MIC: 0.06 µg/mL

## O=C(O)[C@H](CCCn1c(-c2ccc3ccccc3c2)n[nH]c1=S)N(Cc1c[nH]cn1)Cc1c[nH]cn1
[1]
  Ki: 520 nM
[8]
  Ki: 4.7 µM
[2]
  solubility at 24 h: ≥ 200 µM
[3]
  half-life: > 40 min
[4]
  IC50: 9.1 µM
[5]
  inhibition: 63%
[6]
  MIC: 0.06 µg/mL
